LEDGF integ inh: blockers of LEDGF/p75-dependent integrase strand transfer – biochemical, TR-FRET, high throughput, primary screen. HIV-1 integrase (with human LEDGF/p75). TR-FRET IN-LEDGF/p75 DNA integration, Eu/Cy5. inhibition, % at 3.7 µM. 370,000 compounds, 0.64% hits. AID 743269, 2014;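 active = inhibition above the screen-wide mean plus 3 SD, cut at about 13% in these data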;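 note: signal is the Cy5 over europium emission ratio at 671 and 618 nm; 0% = plate median of compound wells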
MBD2 inh: inhibitors of MBD2 binding to methylated DNA, primary screen, biochemical, TR-FRET, DNA-binding domain, human; MBD2 binding to methylated oligonucleotide; inhibition, % at 4.4 µM; 370,000 compounds, 0.31% hits; AID 686964, 2013; in the data active = inhibition above about 13%
NSD2 inh: NSD2 histone methyltransferase inhibitors, primary screen, biochemical, AlphaScreen, single concentration, set 2 | Histone-lysine N-methyltransferase NSD2 (Homo sapiens), O96028 | AID 743445, 2014 | 310,000 compounds, 0.54% hits | NSD2 peptide methylation, 120 min | inhibition, % at 12.5 µM; in the data active = inhibition above about 50%
UHRF1 MBD2 ctr: UHRF1 methylated DNA binding inhibitors, primary screen, counter-screen for MBD2 inhibitor project, biochemical, TR-FRET, human UHRF1, single concentration | E3 ubiquitin-protein ligase UHRF1 (Homo sapiens), Q96T88 | UHRF1 binding to methylated oligo | inhibition, % at 4.4 µM | 370,000 compounds, 0.75% hits | AID 687016, 2013; in the data active = inhibition above about 21%;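 note: UHRF1 SRA domain binding a hemimethylated CpG hairpin DNA probe; 0% = median of test compound wells and 100% = reference inhibitor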
Target sequence (Q96T88 whole entry, looked up, the tested form may be a part): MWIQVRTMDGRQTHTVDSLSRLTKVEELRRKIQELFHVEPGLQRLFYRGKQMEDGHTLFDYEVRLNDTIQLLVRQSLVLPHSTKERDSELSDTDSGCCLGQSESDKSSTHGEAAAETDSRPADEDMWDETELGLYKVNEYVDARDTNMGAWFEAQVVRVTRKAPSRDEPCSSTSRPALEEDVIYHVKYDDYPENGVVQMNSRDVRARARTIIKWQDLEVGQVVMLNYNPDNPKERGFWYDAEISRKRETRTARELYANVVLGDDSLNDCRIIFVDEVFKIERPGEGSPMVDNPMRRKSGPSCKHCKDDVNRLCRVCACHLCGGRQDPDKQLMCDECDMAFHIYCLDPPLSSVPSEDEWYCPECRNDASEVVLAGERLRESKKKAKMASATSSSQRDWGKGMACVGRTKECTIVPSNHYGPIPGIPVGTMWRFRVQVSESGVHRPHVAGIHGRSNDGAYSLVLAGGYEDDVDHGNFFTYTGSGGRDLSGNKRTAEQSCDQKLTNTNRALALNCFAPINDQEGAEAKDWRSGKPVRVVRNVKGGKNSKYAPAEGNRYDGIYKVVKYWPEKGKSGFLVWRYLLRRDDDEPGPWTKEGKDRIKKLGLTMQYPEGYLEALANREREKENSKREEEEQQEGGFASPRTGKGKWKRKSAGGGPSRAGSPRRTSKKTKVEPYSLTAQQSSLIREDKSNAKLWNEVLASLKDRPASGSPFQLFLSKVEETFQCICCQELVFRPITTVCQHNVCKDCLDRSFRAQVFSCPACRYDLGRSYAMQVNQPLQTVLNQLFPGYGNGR
CASP6 VEID inh: human caspase-6 inhibitors, primary screen, biochemical, VEID-R110 fluorescence, single point, set 2; P55212; AID 686996, 2013; inhibition, % at 12.5 µM; 350,000 compounds, 0.53% hits; purified caspase-6, Z-VEID-R110 cleavage fluorescence;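 active = mean inhibition across replicates at least about 35%, with every replicate also reaching that limit, limit read from the data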;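 note: 0% = median of neutral control wells and 100% = no fluorescence left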
TDP2 absorb: human TDP2 enzyme inhibitors, primary screen, biochemical, epi absorbance, recombinant enzyme; T5PNP hydrolysis, p-nitrophenol absorbance 415 nm; inhibition, % at 12.8 µM; 370,000 compounds, 0.34% hits; AID 720702, 2013;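 active = inhibition above the mean of all tested compounds plus 3 SD, set per campaign, cut at about 25% in these data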;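 note: 0% = DMSO with enzyme and 100% = buffer with substrate but no TDP2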
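Evaluation: % inhibition relative to enzyme-containing and enzyme-free wells. Material: recombinant human TDP2. Benchmarks: enzyme-free and DMSO wells. Timing: enzyme reaction with compound for 2 h at 37 °C. Compound dosing: 12.8 µM only. Measured by: p-Nitrophenol epi absorbance. Reagent: T5PNP substrate at 5 mM, a TopII-DNA adduct mimic. Replication: single well per compound.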
TDP2 confirm: human TDP2 enzyme inhibitors, retest, confirmation, biochemical, epi absorbance, recombinant enzyme. shares compounds with TDP2 absorb. absorbance read-out. AID 743263, 2014. 1,100 compounds, 22% hits. inhibition, % at 12.8 µM; in the data active = inhibition above about 25%;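 note: 0% = vehicle with enzyme and 100% = no enzyme buffer only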
IN multimer up: HIV-1 IN multimer formation enhancers, counter-screen for LEDGF/p75 integration inhibitor project, biochemical, TR-FRET; 2,000 compounds, 17% hits; AID 1053131, 2014; shares compounds with LEDGF integ inh; activation, % at 7.7 µM; TR-FRET HIV-1 integrase multimerization; in the data active = activation above about 8.9%
TRFRET interf: TR-FRET optical interference artefacts, confirmation, artefact control for LEDGF/p75-dependent integration inhibitor project, biochemical, HIV-1 IN multimerization; 2,000 tested, under 10 active; shares compounds with LEDGF integ inh; inhibition, % at 7.7 µM; TR-FRET optical interference counterscreen;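 active = inhibition above the mean over all tested compounds plus 3 SD, which no compound reached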;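 note: 0% = integrase with antibodies and DMSO and 100% = antibodies without integrase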
IN-LEDGF confirm: inhibitors of HIV-1 IN-LEDGF/p75 DNA integration, confirmation, biochemical, TR-FRET; shares compounds with LEDGF integ inh; TR-FRET LEDGF/p75-dependent HIV-1 integration; inhibition, % at 3.7 µM; 2,000 compounds, 36% hits; AID 1053136, 2014; in the data active = inhibition above about 14%
Starred values were filed as active, the others as inactive; . = not tested or not shown. Hits are enriched below; roughly 1.8% of the tested compounds scored in any of these assays.

SMILES	LEDGF integ inh	MBD2 inh	NSD2 inh	UHRF1 MBD2 ctr	CASP6 VEID inh	TDP2 absorb	TDP2 confirm	others
COc1cc(N)c2ncccc2c1Cl	43.8*	-19.4	5.3	5.2	55.6*	46.8*	.	IN multimer up=-0.6;TRFRET interf=3.2;IN-LEDGF confirm=6.2
CNC[C@H]1Oc2ccc(NS(C)(=O)=O)cc2CC(=O)N([C@H](C)CO)C[C@@H]1C	.	.	.	.	-2.4	.	.
Cc1noc(C)c1NC(=O)Nc1ccc2c(c1)C(=O)N([C@@H](C)CO)C[C@@H](C)[C@@H](CN(C)C(=O)Nc1ccccc1)OCCCC[C@@H](C)O2	.	.	.	.	3.5	.	.
CCCNC(=O)C[C@H]1CC[C@@H]2[C@H](COC[C@@H](O)CN2Cc2ccc(Cl)c(Cl)c2)O1	.	.	.	.	-1.9	.	.
Cc1[nH]n(-c2ccccc2)c(=O)c1C(c1cccc([N+](=O)[O-])c1)c1c(C)[nH]n(-c2ccccc2)c1=O	26.7*	-4.0	23.6	15.7	10.4	89.6*	.	IN multimer up=1.9;TRFRET interf=-9.5;IN-LEDGF confirm=3.4
CCN(Cc1cn(CC2CCCCC2)nn1)S(=O)(=O)c1ccccc1Br	5.1	3.0	.	9.3	.	-10.5	.
Cc1ccccc1C(=O)Nc1cccc(NC(=O)c2cccnc2)c1	-2.7	-3.6	1.6	-1.8	4.4	25.5*	-0.3
C[C@H]1CN([C@@H](C)CO)C(=O)c2cc(C3=CCCCC3)cnc2O[C@@H]1CN(C)C(=O)c1ccncc1	.	.	.	.	-4.0	.	.
Cc1cccc(-c2ccc3[nH]c4c(c3c2)CCN2C[C@@H]([C@H](C)OC(=O)Nc3ccccc3C)[C@@H](N(C)C(=O)Nc3ccccc3C)C[C@@H]42)c1	56.1*	1.8	.	-0.2	-7.2	-0.7	.	IN multimer up=1.6;TRFRET interf=-5.5;IN-LEDGF confirm=-4.9
Cc1ccc(S(=O)(=O)N(C)C[C@H]2Oc3c(NC(=O)C4CCCCC4)cccc3C(=O)N([C@@H](C)CO)C[C@@H]2C)cc1	.	.	.	.	-4.8	.	.
O=C(C[C@H]1C=C[C@H](NC(=O)C2CCOCC2)[C@H](CO)O1)Nc1nccs1	.	.	.	.	1.4	.	.
COc1ccc(OC)c(C(=O)COC(=O)c2ccc(C)o2)c1	13.2	5.3	-3.5	18.2	.	28.8*	5.4
O=C1NN(c2ccccc2)C(=O)/C1=C/c1coc2ccccc2c1=O	8.5	-0.5	8.0	4.3	.	-5.8	.
C[C@@H]1CN([C@H](C)CO)C(=O)c2cc(-c3cncnc3)cnc2O[C@H]1CN(C)C(=O)c1cccc(F)c1	.	.	.	.	-2.0	.	.
COc1ccc(-c2nnc3ccc(SCC(=O)Nc4nccs4)nn23)cc1OC	-0.7	-2.8	0.5	-1.7	-0.3	5.0	.
COc1ccc(O)c(C(c2c(C)[nH][nH]c2=O)c2c(C)[nH][nH]c2=O)c1	22.2*	9.2	.	14.2	72.0*	73.1*	72.8*	IN multimer up=0.2;TRFRET interf=-0.6;IN-LEDGF confirm=12.5
CO[C@H](CN(C)C(=O)Nc1ccc(C(F)(F)F)cc1)[C@H](C)CN(Cc1ccccc1Cl)[C@H](C)CO	.	.	.	.	1.9	.	.
COc1ccccc1C(=O)Nc1ccc2c(c1)OC[C@H](C)N(C)C[C@H](C)[C@@H](OC)CN(C)C2=O	.	.	.	.	2.0	.	.
Cc1oc(-c2ccccc2F)nc1CS(=O)(=O)CC(=O)NC(C)CCc1ccccc1 (stereo not drawn)	0.9	-2.1	2.2	1.4	-3.7	26.7*	-0.8
COCC(=O)Nc1ccc2c(c1)OC[C@@H](C)N(C(=O)Cc1cccnc1)C[C@H](C)[C@H](OC)CN(C)C2=O	.	.	.	.	2.7	.	.
O=C(O)c1ccc(NC2=C/C(=N/S(=O)(=O)c3cccs3)c3ccccc3C2=O)cc1	30.8*	-14.5	.	2.9	99.6*	60.0*	73.4*	IN multimer up=9.1*;TRFRET interf=-32.4;IN-LEDGF confirm=75.1*
CN(C)c1ccc(C=Nc2ccc(N(C)C)cc2)cc1	34.6*	-11.5	6.1	6.7	.	27.8*	4.1	IN multimer up=6.8;TRFRET interf=-33.9;IN-LEDGF confirm=6.6
CCC(=O)N(C)C[C@@H]1Oc2cc(C#CC3CC3)ccc2S(=O)(=O)N([C@H](C)CO)C[C@H]1C	.	.	.	.	0.0	.	.
C[C@@H]1CN([C@H](C)CO)C(=O)Cc2cc(NC(=O)Cn3cnnn3)ccc2O[C@H]1CN(C)C(=O)NC1CCCCC1	.	.	.	.	-1.0	.	.
Cn1nccc1C(=O)N1CCC(Cc2ccccc2)CC1	-7.8	3.0	19.9	2.9	4.9	44.6*	3.3
SMILES	LEDGF integ inh	MBD2 inh	NSD2 inh	UHRF1 MBD2 ctr	CASP6 VEID inh	TDP2 absorb	TDP2 confirm	others
Cc1cc(=O)c2c(o1)C(=O)c1occc1C2=O	50.5*	11.4	138.6*	40.4*	91.6*	35.8*	21.3	IN multimer up=35.1*;TRFRET interf=-125.3;IN-LEDGF confirm=56.2*
O=C(N/N=C/c1ccncc1)c1cccs1	.	.	-1.0	.	.	.	.
C=CCn1c(SCC(C)=O)nc2scc(-c3ccco3)c2c1=O	7.7	1.3	0.0	1.6	8.8	9.3	.
Cc1cccnc1NC(=O)COc1ccc2oc3c(c2c1)CCCC3	-1.2	-1.4	1.0	-0.3	1.6	-3.4	.
CCCn1c(N)c(N2CCCCC2)c(=O)n(CC(=O)Nc2ccccc2C)c1=O	-1.4	-5.4	7.7	-1.3	.	0.7	.
O=C1C2(CCCC13COC(c1ccc(O)cc1)OC3)COC(c1ccc(O)cc1)OC2 (stereo not drawn)	0.4	5.7	.	11.8	-1.3	25.0*	2.7
COc1nc(C)cc(C)c1S(=O)(=O)c1ccc(Cl)cc1	2.3	0.3	-5.9	1.6	-7.1	-13.0	.
O=C1C=C(NCCc2cc(Br)c(O)c(Br)c2)C(=O)c2ncccc21	27.8*	-16.3	137.1*	14.5	96.0*	47.9*	59.9*	IN multimer up=15.7*;TRFRET interf=-55.6;IN-LEDGF confirm=75.4*
COc1cccc(SCc2noc(C(=O)NCc3ccccc3)c2C(=O)NCc2ccccc2)c1	48.4*	2.8	.	3.4	-1.1	8.4	.	IN multimer up=-1.5;TRFRET interf=7.5;IN-LEDGF confirm=-5.4
O=C(N/N=C/c1ccc(O)cc1O)C(=O)N/N=C/c1ccc(O)cc1O	15.3*	6.2	1.6	-1.5	39.4*	25.5*	7.3	IN multimer up=12.7*;TRFRET interf=-63.7;IN-LEDGF confirm=25.9*

Assay outcomes (PubChem)
